# Results as given in PubChem BioAssay AID504354 (Broad Institute, 2011).
# A number with no mark means an inactive call.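 Rule for the calls: active = curve reaches 10% of the strong reference activator's caspase signal at or below the top valid tested dose; inactive = signal moves in the opposite direction, or the rest.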
# Test: apoptosis induction in non-primed human MEWO line – cell-based, luminescence, dry powder, set 2, counter-screen for A1 inhibitor project, dose response (AID 504354)
# Details: MEWO cells (unprimed), caspase-Glo luminescence, 3 h, active compounds read high; at 35 µM unless noted
# Method in brief: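 Doses: Compound delivered into wells by pin transfer | Assay system: Unprimed A1-expressing MEWO cells | Amount: 2500 cells/well | Schedule: 3 h 37 °C compound exposure, 1 h room-temperature reagent incubation | Measured by: CaspaseGlo luminescence | Measure: Caspase activity from luminescent signal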
row,SMILES,caspase activation
1,Cc1ccc(Sc2c([N+](=O)[O-])c(=O)oc3ccccc23)cc1,-4.32%
2,CCSc1c([N+](=O)[O-])c(=O)oc2ccccc12,-0.935% [at 0.26 µM]
3,O=c1oc2ccccc2c(Nc2cc(Cl)cc(Cl)c2)c1[N+](=O)[O-],-1.06% [at 8 µM]
4,Cc1ccc(Sc2c([N+](=O)[O-])c(=O)n(C)c3ccccc23)cc1,2.38%
5,Cn1c(=O)c([N+](=O)[O-])c(Nc2ccc(Cl)cc2)c2ccccc21,1.87% [at 1 µM]
6,CN1C(=O)C(C)(C)N(Cc2ccccc2)c2ccccc21,0.935% [at 2.1 µM]
7,O=c1oc2ccccc2c(Cl)c1[N+](=O)[O-],-4.52% [at 16 µM]
8,Cc1ccc(Sc2cc(=O)n(C)c3ccccc23)cc1,-6.38%
9,Cn1c(=O)c([N+](=O)[O-])c(Oc2ccccc2)c2ccccc21,2.97% [at 0.135 µM]
10,O=c1oc2ccccc2c(Sc2ccccc2)c1[N+](=O)[O-],-5.15%
11,O=[N+]([O-])c1cnc2ccccc2c1Sc1ccccc1,5.29% [at 16 µM]
12,Cc1ccc(Nc2c([N+](=O)[O-])c(=O)n(C)c3ccccc23)cc1,1.4% [at 1 µM]
13,CCOCCCNc1c([N+](=O)[O-])c(=O)n(C)c2ccccc12,2.4%
14,O=C(Oc1cccc(/C=N/Nc2nc(Nc3ccccc3)nc(N3CCOCC3)n2)c1)c1ccco1,2.6% [at 16 µM]
15,Cc1ccc(Sc2c([N+](=O)[O-])cnc3ccccc23)cc1,6.63% [at 16 µM]
16,Cn1c(=O)c([N+](=O)[O-])c(Cl)c2ccccc21,4.66% [at 8 µM]
17,Cc1ccc(Nc2c([N+](=O)[O-])c(=O)oc3ccccc23)cc1,1.87% [at 2.1 µM]
18,CCOC(=O)N1CCN(c2c([N+](=O)[O-])c(=O)n(C)c3ccccc23)CC1,2.35%
19,O=c1oc2ccccc2c(N2CCCCC2)c1[N+](=O)[O-],-1.32% [at 16 µM]
20,Cn1c(=O)c([N+](=O)[O-])c(-n2cnc3ccccc32)c2ccccc21,1.87% [at 4.2 µM]
